Experiment [1] is filed under the species Rattus norvegicus. Put plainly: The number of responses made on the (R)(-)-DOB appropriate level as a percent of total responses made during the 2.5 min extinction session in the stimulus-generation studies was calculated at dose 6.0 mg / kg. The experiment is classed as functional. The method in brief:
(§1)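 Male Sprague-Dawley rats (n = 6) were trained on a two-lever operant task for sweetened-milk reward to discriminate 0.2 mg/kg (R)-(-)-DOB-HCl ip from 1.0 mL/kg 0.9% saline, with a VI 15-s schedule and 15-min sessions. Test doses were given ip 15 min before a 2.5-min extinction session, in random order, to groups of 3-6 rats. Read-out was % drug-lever responses; fewer than five total responses counted as disrupted.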

For experiment [2], the species on record is Rattus norvegicus. Put plainly: The number of animals responding per number of animals receiving the drug(1/4) in the stimulus-generation studies was calculated at dose 8.5 mg / kg. The experiment is classed as functional. The method in brief:
(§2)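 Male Sprague-Dawley rats were trained to discriminate 0.2 mg/kg ip training drug from saline (two levers, VI 15-s, milk reward). Test doses were given ip 15 min pre-session in random order to groups of 3–6. In the 2.5-min extinction session, rats making fewer than five total responses were counted as disrupted. N is animals responding over animals dosed.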

The species entered for experiment [3] is Rattus norvegicus. The experiment can be described thus: The number of animals responding per number of animals receiving the drug(3/4) in the stimulus-generation studies was calculated at dose 0.3 mg / kg. The format is functional.
Experiment [4] is filed under the species Rattus norvegicus. The experiment can be described thus: The number of animals responding per number of animals receiving the drug(3/5) in the stimulus-generation studies was calculated at dose 7.8 mg / kg. The format is functional. The method in brief:
as §2

For experiment [5], the species on record is Rattus norvegicus. The experiment can be described thus: The number of responses made on the (R)(-)-DOB appropriate level, generation studies was calculated at dose 8.5 mg / kg; NR means not responding. The format is functional, organism-based. The arrangement: dose 8.5 mg / kg. In outline:
as §1

The species named for experiment [6] is Rattus norvegicus. The experiment can be described thus: The number of responses made on the (R)(-)-DOB appropriate level, generation studies was calculated at dose 7.5 mg / kg. The format is functional. In outline: as §1
Experiment [7] is filed under the species Rattus norvegicus. The experiment can be described thus: The number of animals responding per number of animals receiving the drug(3/5) in the stimulus-generation studies was calculated at dose 6.0 mg / kg. The experiment is classed as functional. The method in brief:
as §2

For experiment [8], the species on record is Rattus norvegicus. The experiment can be described thus: The mean responses per minute during the 2.5 min extinction session in the stimulus-generation studies was calculated at dose 2.0 mg / kg. The format is functional. The method in brief:
(§3)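 Rats were trained on a two-lever drug-versus-saline discrimination (0.2 mg/kg ip training dose, VI 15-s, food reward). Challenge doses were given ip 15 min before a 2.5-min extinction test, in random order, to groups of 3–6 rats, with at least three training sessions between tests. Response rate is responses per minute over the extinction session.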

For experiment [9], the species on record is Rattus norvegicus. The experiment can be described thus: The number of responses made on the (R)(-)-DOB appropriate level as a percent of total responses made during the 2.5 min extinction session in the stimulus-generation studies was calculated at dose 2.2 mg / kg. The experiment is classed as functional. In outline: as §1
The species entered for experiment [10] is Rattus norvegicus. Put plainly: The number of responses made on the (R)(-)-DOB appropriate level, generation studies was calculated at dose 2.0 mg / kg. The format is functional. In outline:
as §1

The species entered for experiment [11] is Rattus norvegicus. The experiment can be described thus: The mean responses per minute during the 2.5 min extinction session in the stimulus-generation studies was calculated at dose 7.8 mg / kg. The format is functional. In outline:
as §3

The species entered for experiment [12] is Rattus norvegicus. Put plainly: The mean responses per minute during the 2.5 min extinction session in the stimulus-generation studies was calculated at dose 6.0 mg / kg. The experiment is classed as functional. In outline:
as §3

For experiment [13], the species on record is Rattus norvegicus. Put plainly: The mean responses per minute during the 2.5 min extinction session in the stimulus-generation studies was calculated at dose 2.2 mg / kg. The experiment is classed as functional. In outline: as §3
The species entered for experiment [14] is Rattus norvegicus. The experiment can be described thus: The mean responses per minute during the 2.5 min extinction session in the stimulus-generation studies was calculated at dose 7.5 mg / kg. The format is functional. The method in brief:
as §3

For experiment [15], the species on record is Rattus norvegicus. Put plainly: The compound was tested for effective dose ( ED 50) against stimulus generation with rats trained to discriminate (R) (-)-DOB from saline. The experiment is classed as functional. The method in brief: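 Male Sprague-Dawley rats (n = 6) on a two-lever operant task for sweetened milk, VI 15-s schedule. Trained to discriminate 0.2 mg/kg ip training drug from 1.0 mL/kg 0.9% saline, 15 min pre-session. Test doses were given ip in random order to groups of 3–6, with 15-min pretreatment and a 2.5-min extinction session. ED50 was calculated from dose-response data.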

The target of experiment [16] is T1, Serotonin 2 (5-HT2) receptor (Rattus norvegicus, UniProt P30994+P08909+P14842). The experiment can be described thus: Affinity towards [3H]- ketanserin-labeled 5-hydroxytryptamine 2 receptor sites in rat cortical homogenates. The method in brief: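 Label was 0.4 nM [3H]ketanserin, with 11 competitor concentrations run in triplicate and nonspecific binding defined by 1 μM cinanserin. Bound ligand was filtered onto glass fibre and counted by scintillation. IC50 came from nonlinear regression; Ki = IC50/(1+[D]/KD).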

Experiment [17] relates to Rattus norvegicus. Put plainly: The number of animals responding per number of animals receiving the drug in the stimulus-generation studies was calculated at dose 2.2 mg/kg. The format is functional. In outline: as §2
For experiment [18], the species on record is Rattus norvegicus. Put plainly: The number of animals responding per number of animals receiving the drug(4/6) in the stimulus-generation studies was calculated at dose 4.0 mg / kg. The format is functional. The method in brief: as §1
The species entered for experiment [19] is Rattus norvegicus. Put plainly: The number of responses made on the (R)(-)-DOB appropriate level, generation studies was calculated at dose 7.8 mg / kg. The format is functional. The method in brief:
as §1

The species entered for experiment [20] is Rattus norvegicus. Put plainly: The mean responses per minute during the 2.5 min extinction session in the stimulus-generation studies was calculated at dose 4.0 mg / kg. The format is functional. The method in brief:
as §3

The species named for experiment [21] is Rattus norvegicus. The experiment can be described thus: The number of animals responding per number of animals receiving the drug(3/5) in the stimulus-generation studies was calculated at dose 7.5 mg / kg. The format is functional. The method in brief:
as §2

The species named for experiment [22] is Rattus norvegicus. The experiment can be described thus: The number of responses made on the (R)(-)-DOB appropriate level, generation studies was calculated at dose 4.0 mg / kg. The format is functional. The method in brief:
as §1

Experiment [23] deals with T1, Serotonin 2 (5-HT2) receptor. The experiment can be described thus: Affinity towards [3H]- DOB -labeled 5-hydroxytryptamine 2 receptor sites in rat cortical homogenates.

The source made the active and inactive calls. No cut-off for these calls is given here.

As usually defined, the ED50 is the midpoint of the dose-response relation. Usually Ki stands for the equilibrium dissociation constant of an inhibitor or competing ligand from its target. A higher Ki goes with a looser hold on the target. Regarding `COc1cc(CC(C)N(C)C)c(OC)cc1Br` (stereo not drawn), the Responding is given as 38% in experiment [1]; 64% in experiment [6]; 6% in [9]; 23% in [10]; 86% in experiment [19]; 29% in [22]. Further, the “No. of animals responding/animals receiving drug” value is given as 1 in [2]; 3 in [3]; 3 in [4]; 3 in experiment [7]; 5 in experiment [17]; 4 in experiment [18]. Further, in experiment [21], the “No. of animals responding/animals receiving drug” value is recorded as 3. In addition, in experiment [5], the Responding result was “inactive”. In addition, the Response rate in experiment [8] is recorded as 14.6; in experiment [11], 4.5; in [12], 8.1; in experiment [13], 14.8; in experiment [14], 6.8; in experiment [20], 10.1. The same compound registered an ED50 in [15] of 5.36 mg/kg. Further, the values for the Ki in experiment [16] and in experiment [23] were 0.38 µM and 0.094 µM, respectively.

These data come from ChEMBL document CHEMBL1123747, “N-methyl derivatives of the 5-HT2 agonist 1-(4-bromo-2,5-dimethoxyphenyl)-2-aminopropane” (J Med Chem, 1987).
